Assay results from article PMC9647114 (Journal of Clinical and Translational Hepatology, 2022).
Bridges are numbered along the chain shown (N, C = ends). Where no end group is shown, it is not given here.

Assays:
HCC-LM3 cells = experiment: Confocal fluorescence microscopy of probe binding to HCC-LM3 cells; assay type: cell-based, human; conditions: 6 nM probe, 2 h incubation, Fig. 1B
Outline: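 HCC-LM3 cells were grown on glass coverslips for 24 h, then incubated with 6 nM Cy7-labelled probe for 2 h and washed three times in PBS. They were fixed in 4% paraformaldehyde, permeabilised with 0.2% Triton X-100 and blocked with 5% BSA. Staining used rabbit anti-integrin α6 (1:250, overnight, 4°C), then fluorescein goat anti-rabbit (1:1,000, 1 h, 37°C), with DAPI for nuclei. Imaged by confocal microscopy.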

orthotopic HCC lesions = experiment: NIRF imaging with Cy5 probe, orthotopic HCC mice; assay type: in vivo; conditions: i.v., Supplementary Fig. 1
H22 cells = experiment: CCK-8 in vitro cytotoxicity assay; assay type: cell-based, mouse; conditions: 0 to 500 nM, 48 h or 72 h, Supplementary Fig. 3
Outline: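 H22 mouse hepatoma cells grown in DMEM with 10% FBS and 1% pen/strep at 37°C, 5% CO2. Cells were seeded at 3×10^3 per well and left 24 h, then exposed to the Cy7-labelled peptide probe at 0–500 nM for 48 h or 72 h. CCK-8 reagent was then added for 2 h, and absorbance was read at 450 nm.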

[1] = tested on: subcutaneous HCC-LM3 tumor; experiment: NIRF imaging and ex vivo biodistribution, subcutaneous HCC-LM3 tumor model; assay type: in vivo; conditions: mice, i.v., statement of the discussion
[2] = tested on: orthotopic HCC-LM3 tumors; experiment: NIRF imaging, orthotopic HCC-LM3 tumor model; assay type: in vivo, mice; conditions: post-injection; sustained until 24 h
[3] = tested on: orthotopic HCC-H22 tumors; experiment: NIRF imaging and biodistribution, orthotopic HCC-H22 tumor model; assay type: in vivo, mice; conditions: orthotopic HCC-H22, tumor and major organs 48 h after injection, Fig. 3
Outline: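 Nude mice carried orthotopic luciferase-tagged H22 liver lesions and received Cy7-labelled probe or Cy7-control peptide i.v. by tail vein. NIRF imaging used 740 nm excitation and a 780 nm filter. Mice were killed 48 h post-injection, and tumor, heart, liver, spleen, kidney, lung and brain were imaged ex vivo. Organ fluorescence intensity was quantified.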

[4] = tested on: subcutaneous HCC-LM3 tumors; experiment: Photoacoustic imaging, subcutaneous HCC-LM3 tumors; assay type: in vivo, mice; conditions: after i.v. injection, 0 to 48 h
major organs = experiment: In vivo toxicity by H&E staining of major organs; conditions: imaging dose; heart, spleen, lung, kidney, brain of H22 tumor-bearing nude mice vs control group, Supplementary Fig. 9
integrin a6 = conditions: peptide identified by phage display; cited from earlier work

## CGGGGGGGC (cysteine pairing not given here) [Cy7-control, reference compound]
HCC-LM3 cells
  Fluorescence signal in cells by confocal microscopy: no fluorescence response

## CRWYDENAC (disulfide 1-9 (inferred)) [Cy5-RWY]
Orthotopic HCC lesions
  Homing of probe to HCC lesions (NIRF): specifically homed to HCC lesions

## CRWYDENAC (disulfide 1-9 (inferred)) [Cy7-RWY]
HCC-LM3 cells
  Fluorescence signal in cells by confocal microscopy: Strong red fluorescence signals
H22 cells
  Cytotoxicity (cell viability, CCK-8): no significant cytotoxicity
[1]
  Renal clearance: fast renal clearance
[2]
  Time at which tumor fluorescence signal reached a steady level: 6 h
[3]
  Ex vivo fluorescence signal in tumors: high level of the fluorescence signal
[4]
  Time at which NIRF and PA signals in the tumor peaked: 24 h
  Time at which NIRF and PA signals started to accumulate in the tumor: 2 h
Major organs
  Cell and tissue damage in major organs (H&E): did not find significant cell and tissue damage

## CRWYDENAC (disulfide 1-9 (inferred)) [RWY]
Integrin a6
  Binding to integrin a6: high specificity and affinity
